Data set [1] can be described thus: Cytotoxicity against african green monkey Vero cells after 72 hrs by Cell titer Glo assay. Type of data set: cell-based. As to conditions: chlorocebus sabaeus. In a few lines: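 VERO cells exposed to compounds for 72 h, run in parallel with the M. tuberculosis dose-response assay. Viability read by ATP-based luminescence (Cell Titer-Glo). CC50 taken from the dose-response curve by curve fitting.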

The test system of data set [2] is Mycobacterium tuberculosis. Briefly: Antimycobacterial activity against Mycobacterium tuberculosis H37Rv by microplate Alamar blue assay. It is filed as functional, organism-based. In a few lines:
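M. tuberculosis H37Rv (ATCC 27294) grown in BACTEC 12B medium, broth microdilution read by Alamar Blue (MABA). Ten 2-fold dilutions, typically 100 to 0.19 µg/mL. IC90 = concentration giving 90% fluorescence reduction relative to controls; IC50 at 50%. Both taken from dose-response curve by curve fitting. Run alongside a parallel VERO cytotoxicity assay.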

≈ marks a conversion by molar mass, not a printed value.

Experimental findings from ChEMBL document CHEMBL1208674, “Synthesis and anti-mycobacterial evaluation of some pyrazine-2-carboxylic acid hydrazide derivatives” (Eur J Med Chem, 2010) are described below.

`C/C(=N\NC(=O)c1cnccn1)c1ccc(Br)cc1` gave a CC50 at 72 h in data set [1] of over 30 µg/mL. In data set [2], this compound displayed an IC50 of over 100 µg/mL and an IC90 of over 100 µg/mL.

In the case of `COc1ccc(/C(C)=N/NC(=O)c2cnccn2)cc1`, the CC50 at 72 h in data set [1] was over 30 µg/mL. In data set [2], the IC50 is over 100 µg/mL and the IC90 was over 100 µg/mL.

`NNC(=O)c1cnccn1` [PYRAZINE CARBOXYLIC ACID HYDRAZIDE] had a CC50 at 72 h in data set [1] of over 30 µg/mL. Further, in data set [2], the IC50 is over 100 µg/mL and the IC90 was over 100 µg/mL.

`COc1ccc(/C=N/NC(=O)c2cnccn2)cc1` yielded a CC50 at 72 h in data set [1] of over 30 µg/mL. In data set [2], this compound returned an IC50 of over 100 µg/mL and an IC90 of over 100 µg/mL.

In turn, `Cc1ccc2nc(Cl)c(/C=N/NC(=O)c3cnccn3)cc2c1` showed a CC50 at 72 h in data set [1] of over 30 µg/mL. Also, in data set [2], the IC50 was over 100 µg/mL and the IC90 is over 100 µg/mL.

Regarding `COc1ccc2nc(Cl)c(/C=N/NC(=O)c3cnccn3)cc2c1`, the CC50 at 72 h in data set [1] is 5.37 µg/mL (≈ 15.7 µM). In data set [2], this compound came in with an IC50 of over 100 µg/mL and an IC90 of over 100 µg/mL.

On to `O=C(N/N=C/c1ccccc1O)c1cnccn1`, for which the CC50 at 72 h in data set [1] came to 11.4 µg/mL (≈ 47.2 µM). In data set [2], this compound yielded an IC50 of over 100 µg/mL and an IC90 of over 100 µg/mL.

Regarding `O=C(N/N=C/c1cccc(O)c1)c1cnccn1`, the CC50 at 72 h in data set [1] was over 30 µg/mL. In data set [2], the 50% inhibitory concentration (IC50) was over 100 µg/mL and the concentration for an effect of 90% (IC90) was over 100 µg/mL.

In data set [1], `O=C(N/N=C/c1ccc(Cl)cc1)c1cnccn1` had a 50% cytotoxic concentration (CC50) at 72 h of over 30 µg/mL. In data set [2], this compound came in with an IC50 of over 100 µg/mL and a concentration for an effect of 90% (IC90) of over 100 µg/mL.

In data set [1], `Nc1cccc(/C=N/NC(=O)c2cnccn2)c1` yielded a CC50 at 72 h of over 30 µg/mL. In data set [2], this compound registered an IC50 of over 100 µg/mL and an IC90 of over 100 µg/mL.

Turning to `COc1cc(/C=N/NC(=O)c2cnccn2)ccc1O`, the CC50 at 72 h in data set [1] is over 30 µg/mL. In data set [2], this compound came in with an IC50 of over 100 µg/mL and an IC90 of over 100 µg/mL.

In turn, `O=C(N/N=C/c1ccc(O)cc1)c1cnccn1` displayed a CC50 at 72 h in data set [1] of over 30 µg/mL. Moreover, in data set [2], the IC50 is over 100 µg/mL and the concentration for an effect of 90% (IC90) was over 100 µg/mL.

`CCNC(=S)NNC(=O)c1cnccn1` came in with a CC50 at 72 h in data set [1] of 29.8 µg/mL (≈ 132 µM). In data set [2], this compound displayed an IC50 of 11.4 µg/mL (≈ 50.5 µM) and an IC90 of 16.9 µg/mL (≈ 74.9 µM).
